Measured values reported in ChEMBL document CHEMBL4673199, “Potent and selective A3 adenosine receptor antagonists bearing aminoesters as heterobifunctional moieties” (RSC Med Chem, 2021).

What was measured:
Adenosine receptor A2a = Adenosine receptor A2a (Homo sapiens, UniProt P29274); assay: Displacement of [3H]-NECA from human A2A receptor expressed in CHO cell membrane by radioligand binding assay; assay type: cell membranes
How it was run: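 Crude membrane fraction from transfected CHO cells, obtained by 1,000 x g then 100,000 x g centrifugation, in 50 mM Tris/HCl pH 7.4, stored at -80 °C. Radioligand at 10 nM; 100 µM R-PIA defined nonspecific binding. Ki computed with SCTFIT, mean of 3-6 replicates.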

Adenosine receptor A2b = target: T1, Adenosine receptor A2b (Homo sapiens, UniProt P29275); assay: Antagonist activity at human A2B receptor expressed in CHO cell membrane assessed as reduction in NECA-stimulated adenylyl cyclase activity in presence of [alpha32P]ATP; assay type: functional, cell membranes
T1 sequence (P29275 whole entry): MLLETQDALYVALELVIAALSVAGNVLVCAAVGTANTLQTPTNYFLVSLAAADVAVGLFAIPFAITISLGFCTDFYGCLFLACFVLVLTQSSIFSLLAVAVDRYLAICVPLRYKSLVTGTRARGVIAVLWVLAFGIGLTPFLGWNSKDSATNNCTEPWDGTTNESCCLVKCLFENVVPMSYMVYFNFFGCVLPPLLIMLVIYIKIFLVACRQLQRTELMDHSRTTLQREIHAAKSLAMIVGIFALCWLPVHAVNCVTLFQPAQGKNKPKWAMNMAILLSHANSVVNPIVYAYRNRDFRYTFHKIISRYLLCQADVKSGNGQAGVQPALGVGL

Adenosine receptor A1 = target: T2, Adenosine receptor A1 (Homo sapiens, UniProt P30542); assay: Displacement of [3H]CCPA from human A1 receptor expressed in CHO cell membrane by radioligand binding assay; assay type: cell membranes
T2 sequence (P30542 whole entry): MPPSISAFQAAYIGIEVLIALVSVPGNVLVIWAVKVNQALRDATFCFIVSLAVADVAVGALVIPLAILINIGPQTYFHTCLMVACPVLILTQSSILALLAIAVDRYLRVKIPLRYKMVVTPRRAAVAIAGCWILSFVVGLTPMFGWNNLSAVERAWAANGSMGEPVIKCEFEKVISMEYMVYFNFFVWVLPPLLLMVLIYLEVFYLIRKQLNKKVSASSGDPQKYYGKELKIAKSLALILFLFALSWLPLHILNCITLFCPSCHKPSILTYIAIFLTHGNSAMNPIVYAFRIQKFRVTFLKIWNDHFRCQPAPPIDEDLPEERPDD
How it was run: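 CHO membranes prepared by 1,000 x g clearing, then 100,000 x g sedimentation, resuspended in 50 mM Tris/HCl pH 7.4 and kept at -80 °C. Labelled with 1 nM radioligand; nonspecific binding with theophylline (1 mM). Ki values from SCTFIT, mean of 3-6 replicates.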

Adenosine receptor A3 = target: T3, Adenosine receptor A3 (Homo sapiens, UniProt P0DMS8); assay: Displacement of [3H]-HEMADO from human A3 receptor expressed in CHO cell membrane by radioligand binding assay; assay type: cell membranes
T3 sequence (P0DMS8 whole entry): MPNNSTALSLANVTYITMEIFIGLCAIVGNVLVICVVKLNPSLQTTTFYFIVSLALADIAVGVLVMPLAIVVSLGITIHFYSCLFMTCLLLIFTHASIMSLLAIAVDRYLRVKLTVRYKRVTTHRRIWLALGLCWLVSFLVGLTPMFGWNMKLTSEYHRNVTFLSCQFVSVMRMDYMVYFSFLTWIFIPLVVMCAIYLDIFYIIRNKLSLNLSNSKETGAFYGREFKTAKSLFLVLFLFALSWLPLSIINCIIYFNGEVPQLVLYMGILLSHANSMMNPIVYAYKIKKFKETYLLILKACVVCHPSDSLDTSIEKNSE
How it was run: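 Membranes from CHO cells with human receptor: low-speed spin at 1,000 x g, then crude membranes pelleted at 100,000 x g. Resuspended in 50 mM Tris/HCl, 10 mM MgCl2, 1 mM EDTA, pH 8.25, stored at -80 °C. Radioligand at 1 nM; nonspecific binding with 100 µM R-PIA. Ki by SCTFIT, mean of 3-6 replicates.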

Sequence of Adenosine receptor A2a (P29274 whole entry): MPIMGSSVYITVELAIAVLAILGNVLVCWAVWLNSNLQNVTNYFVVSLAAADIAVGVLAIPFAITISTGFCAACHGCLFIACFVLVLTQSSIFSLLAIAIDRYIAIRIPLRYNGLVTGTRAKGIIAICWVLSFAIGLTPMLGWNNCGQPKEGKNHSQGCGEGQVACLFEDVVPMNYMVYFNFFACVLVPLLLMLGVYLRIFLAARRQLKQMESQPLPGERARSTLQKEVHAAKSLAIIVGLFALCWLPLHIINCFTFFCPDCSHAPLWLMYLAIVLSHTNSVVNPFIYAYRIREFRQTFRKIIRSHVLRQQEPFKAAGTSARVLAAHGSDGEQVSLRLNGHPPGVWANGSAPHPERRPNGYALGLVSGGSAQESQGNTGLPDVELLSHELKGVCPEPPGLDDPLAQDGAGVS

Ki (Adenosine receptor A2a) [nM] | IC50 (Adenosine receptor A2b) [nM] | Ki (Adenosine receptor A1) [nM] | Ki (Adenosine receptor A3) [nM] | Structure (SMILES)
376 | > 10000 | 882 | 46.5 | CCOC(=O)C(Nc1nc2nn(C)cc2c2nc(-c3ccco3)nn12)C(O)c1ccccc1 (racemic)
860 | > 10000 | 173 | 0.306 | CCOC(=O)C(Nc1nc2nn(C)cc2c2nc(-c3ccco3)nn12)c1ccccc1 (racemic)
889 |  | 1570 | 59.7 | CCOC(=O)[C@@H](Cc1c[nH]c2ccccc12)Nc1nc2nn(C)cc2c2nc(-c3ccco3)nn12
1300 | > 10000 | 1820 | 50.6 | CCOC(=O)[C@H](Cc1ccccc1)Nc1nc2nn(C)cc2c2nc(-c3ccco3)nn12
1270 | > 10000 | 591 | 1.72 | CCOC(=O)C(Nc1nc2nn(C)cc2c2nc(-c3ccco3)nn12)C(C)C (racemic)

More lines, now with the values behind:

Structure (SMILES) | Ki (Adenosine receptor A2a) [nM] | IC50 (Adenosine receptor A2b) [nM] | Ki (Adenosine receptor A1) [nM] | Ki (Adenosine receptor A3) [nM]
CCOC(=O)C(C)Nc1nc2nn(C)cc2c2nc(-c3ccco3)nn12 (racemic) | 820 | > 10000 | 2200 | 15.5
CCOC(=O)[C@H](Cc1ccc(O)cc1)Nc1nc2nn(C)cc2c2nc(-c3ccco3)nn12 | 1300 | > 10000 | 617 | 24.6
CCOC(=O)CC[C@H](Nc1nc2nn(C)cc2c2nc(-c3ccco3)nn12)C(=O)OCC | 2670 | > 10000 | 919 | 7.55
CCOC(=O)C(CO)Nc1nc2nn(C)cc2c2nc(-c3ccco3)nn12 (racemic) | 348 |  | 312 | 17.1
CCOC(=O)CCCNc1nc2nn(C)cc2c2nc(-c3ccco3)nn12 | 231 | > 10000 | 901 | 108
CCCCC(Nc1nc2nn(C)cc2c2nc(-c3ccco3)nn12)C(=O)OCC (racemic) | 551 | > 10000 | 388 | 1.06
CCOC(=O)C(CC(C)C)Nc1nc2nn(C)cc2c2nc(-c3ccco3)nn12 (racemic) | 398 | > 10000 | 322 | 0.5
CCOC(=O)C[C@H](Nc1nc2nn(C)cc2c2nc(-c3ccco3)nn12)C(=O)OCC | 445 | > 10000 | 552 | 16.3
COC(=O)[C@@H]1CCCN1c1nc2nn(C)cc2c2nc(-c3ccco3)nn12 | 428 | > 10000 | 2270 | 113
